ChEMBL document CHEMBL1158477, “Synthesis, in vivo evaluation, and molecular modeling studies of new pyrazolo[5,1-c][1,2,4]benzotriazine 5-oxide derivatives. Identification of a bifunctional hydrogen bond area related to the inverse agonism” (J Med Chem, 2009)
Activity calls are given as the source filed them. No cut-off for these calls is given here.

Legend:
Mus musculus [1] = experiment: Effect on motor coordination in CD1 albino mouse assessed as number of falls form rotarod at 3 mg/kg, po administered 60 mins before test measured for 30 seconds after 30 mins of drug infusion by rotarod test; assay type: functional
Summary of the method: (§1)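 Rota-rod in male CD-1 mice with a pretest. Test substance given po in 1% CMC; falls from the rotating rod counted over 30 s, assessed 30 min after treatment.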

Mus musculus [2] = experiment: Effect on motor coordination in CD1 albino mouse assessed as number of falls form rotarod at 10 mg/kg, po […] measured for 30 seconds after 30 mins of dosing by rotarod test; assay type: functional; summary of the method: as §1
Mus musculus [3] = experiment: Effect on motor coordination in CD1 albino mouse assessed as number of falls form rotarod at 30 mg/kg, po […] measured for 30 seconds after 30 mins of drug infusion by rotarod test; assay type: functional; summary of the method: as §1
Mus musculus [4] = experiment: Anticonvulsant activity against pentylenetetrazole-induced shock in CD1 albino mouse assessed as shock latency at 3 mg/kg, po preincubated for 30 mins before pentylenetetrazole challenge measured for 30 mins (RVb=253.1 +/- 13 seconds); assay type: functional
Mus musculus [5] = experiment: Anticonvulsant activity against pentylenetetrazole-induced shock in CD1 albino mouse assessed as shock latency at 10 mg/kg, po preincubated for 30 mins before pentylenetetrazole challenge measured for 30 mins (RVb=253.1 +/- 13 seconds); assay type: functional
Mus musculus [6] = experiment: Anticonvulsant activity against pentylenetetrazole-induced shock in CD1 albino mouse assessed as shock latency at 30 mg/kg, po preincubated for 30 mins before pentylenetetrazole challenge measured for 30 mins (RVb=253.1 +/- 13 seconds); assay type: functional
Mus musculus [7] = experiment: Anticonvulsant activity against pentylenetetrazole-induced convulsions in CD1 albino mouse assessed as convulsion latency at 3 mg/kg, po preincubated for 30 mins before pentylenetetrazole challenge measured for 30 mins (RVb=599 +/- 37.6 seconds); assay type: functional
Mus musculus [8] = experiment: Anticonvulsant activity against pentylenetetrazole-induced convulsions in CD1 albino mouse assessed as convulsion latency at 10 mg/kg, po preincubated for 30 mins before pentylenetetrazole challenge measured for 30 mins (RVb=599 +/- 37.6 seconds); assay type: functional
Mus musculus [9] = experiment: Anticonvulsant activity against pentylenetetrazole-induced convulsions in CD1 albino mouse assessed as convulsion latency at 30 mg/kg, po preincubated for 30 mins before pentylenetetrazole challenge measured for 30 mins (RVb=599 +/- 37.6 seconds); assay type: functional
Mus musculus [10] = experiment: Effect on spontaneous motility in CD1 albino mouse assessed as number of movement on plane board at 3 mg/kg, po after 30 mins by hole-board test; assay type: functional
Summary of the method: (§2)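 Hole-board test in male CD-1 mice: animals placed singly on the board and allowed to explore panel and holes. Test run 30 min after po dosing in 1% CMC (10 mL/kg). Hole entries (curiosity) and plane movements (spontaneous motility) counted; 10 mice per group, compared with CMC controls.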

Mus musculus [11] = experiment: Effect on spontaneous motility in CD1 albino mouse assessed as number of movement on plane board at 10 mg/kg, po after 30 mins by hole-board test; assay type: functional; summary of the method: as §2
Mus musculus [12] = experiment: Effect on spontaneous motility in CD1 albino mouse assessed as number of movement on plane board at 30 mg/kg, po after 30 mins by hole-board test; assay type: functional; summary of the method: as §2
Mus musculus [13] = experiment: Effect on explorative capacity in CD1 albino mouse assessed as curiosity-related number of head plugging activity on hole at 3 mg/kg, po after 30 mins by hole-board test; assay type: functional; summary of the method: as §2
Mus musculus [14] = experiment: Effect on explorative capacity in CD1 albino mouse assessed as curiosity-related number of head plugging activity on hole at 10 mg/kg, po after 30 mins by hole-board test; assay type: functional; summary of the method: as §2
Mus musculus [15] = experiment: Effect on explorative capacity in CD1 albino mouse assessed as curiosity-related number of head plugging activity on hole at 30 mg/kg, po after 30 mins by hole-board test; assay type: functional; summary of the method: as §2
Mus musculus [16] = experiment: Anxiolytic activity in CD1 albino mouse at 3 mg/kg, po after 30 mins by light/dark box test; assay type: functional, organism-based; set-up: dose 3 mg/kg
Summary of the method: (§3)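 Male CD-1 mice (22-24 g) given test substance po in 1% CMC (10 mL/kg), tested 30 min later in a light/dark box. Transfers between compartments and time spent in the illuminated side were measured. Values are mean ± SEM of 15-20 mice; compared with controls.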

Mus musculus [17] = experiment: Anxiolytic activity in CD1 albino mouse at 10 mg/kg, po after 30 mins by light/dark box test; assay type: functional, organism-based; set-up: dose 10 mg/kg; summary of the method: as §3
Mus musculus [18] = experiment: Anxiolytic activity in CD1 albino mouse at 30 mg/kg, po after 30 mins by light/dark box test; assay type: functional, organism-based; set-up: dose 30 mg/kg; summary of the method: as §3
Mus musculus [19] = experiment: Anxiolytic activity in CD1 albino mouse at 10 mg/kg, po after 30 mins by light/dark box test in presence of flumazenil; assay type: functional, organism-based; set-up: dose 10 mg/kg
Summary of the method: (§4)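 Light/dark box in male CD-1 mice. Test substance given po in 1% CMC 30 min before the test, with flumazenil 100 mg/kg ip (saline) co-treatment. Transfers between compartments and time in the lit side recorded. Mean ± SEM of 15-20 mice.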

Mus musculus [20] = experiment: Anxiolytic activity in CD1 albino mouse at 30 mg/kg, po after 30 mins by light/dark box test in presence of flumazenil; assay type: functional, organism-based; set-up: dose 30 mg/kg; summary of the method: as §4
Mus musculus [21] = experiment: Effect on learning and memory process in CD1 albino mouse assessed as improvement in retention latency at 10 mg/kg, po after 24 hrs by passive avoidance test; assay type: functional, organism-based; set-up: dose 10 mg/kg
Summary of the method: (§5)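 Step-through passive avoidance in a two-compartment box (lit and dark compartments joined by a guillotine door). Male CD-1 mice dosed po (1% CMC) 30 min before training; retention tested 24 h later. Training and retention latencies recorded; mean ± SEM of 15-20 mice versus controls.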

Mus musculus [22] = experiment: Effect on learning and memory process in CD1 albino mouse assessed as improvement in retention latency at 30 mg/kg, po after 24 hrs by passive avoidance test; assay type: functional, organism-based; set-up: dose 30 mg/kg; summary of the method: as §5
Mus musculus [23] = experiment: Effect on ethanol-induced sleeping time in CD1 albino mouse assessed as increase in duration of loss of righting reflex at 10 mg/kg, po preincubated 30 mins before ethanol challenge; assay type: functional, organism-based; set-up: dose 10 mg/kg
Mus musculus [24] = experiment: Effect on ethanol-induced sleeping time in CD1 albino mouse assessed as increase in duration of loss of righting reflex at 3 mg/kg, po preincubated 30 mins before ethanol challenge; assay type: functional, organism-based; set-up: dose 3 mg/kg
Mus musculus [25] = experiment: Effect on ethanol-induced sleeping time in CD1 albino mouse assessed as reduction in duration of loss of righting reflex at 30 mg/kg, po preincubated 30 mins before ethanol challenge; assay type: functional, organism-based; set-up: dose 30 mg/kg
Bos taurus = organism: Bos taurus; experiment: Displacement of [3H]flumazenil from GABAA/Benzodiazepine receptor in bovine brain at 10 uM
Summary of the method: (§6)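 Bovine brain membranes; displacement of specific [3H]flumazenil (Ro15-1788) binding. Percent inhibition measured at 10 μM; Ki determined only when inhibition at that concentration exceeded 80%. Ki given as mean ± SEM of five determinations.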

[26] = Displacement of [3H]flumazenil from GABAA/Benzodiazepine receptor in bovine brain; set-up: species or system Bos taurus; summary of the method: as §6
Mus musculus [27] = experiment: Effect on learning and memory process in CD1 albino mouse assessed as improvement in retention latency at 100 mg/kg, ip after 24 hrs by passive avoidance test; assay type: functional, organism-based; set-up: dose 100 mg/kg
Summary of the method: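 Male CD-1 mice treated ip 30 min before training in a step-through passive avoidance box, a lighted compartment joined to a dark one by a guillotine door. Training latency recorded, then retention latency 24 h later. Mean of 15-20 mice per group.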

Mus musculus [28] = experiment: Anticonvulsant activity against pentylenetetrazole-induced shock in CD1 albino mouse assessed as absence of shocks at 1 mg/kg, ip preincubated for 30 mins before pentylenetetrazole challenge measured for 30 mins; assay type: functional, organism-based; set-up: dose 1 mg/kg
Summary of the method: (§7)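 Male CD-1 mice (22-24 g), drug in isotonic saline given ip; PTZ 90 mg/kg sc injected 30 min after drug. Occurrence of clonic generalized convulsions noted over 30 min, with shock and convulsion latency recorded. Controls received 1% CMC.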

Mus musculus [29] = experiment: Anticonvulsant activity against pentylenetetrazole-induced convulsions in CD1 albino mouse assessed as absence of convulsions at 1 mg/kg, ip preincubated for 30 mins before pentylenetetrazole challenge measured for 30 mins; assay type: functional, organism-based; set-up: dose 1 mg/kg; summary of the method: as §7
Mus musculus [30] = experiment: Anxiolytic activity in CD1 albino mouse at 1 mg/kg, ip after 20 mins by light/dark box test in presence of flumazenil; assay type: functional, organism-based; set-up: dose 1 mg/kg
Summary of the method: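 Male CD-1 mice given drug ip in saline, tested in a light/dark box. Number of transfers between compartments and time spent in the illuminated side recorded. Flumazenil given ip at 100 mg/kg as antagonist.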

Mus musculus [31] = experiment: Effect on ethanol-induced sleeping time in CD1 albino mouse assessed as increase in duration of loss of righting reflex at 1 mg/kg, ip preincubated 30 mins before ethanol challenge; assay type: functional, organism-based; set-up: dose 1 mg/kg
Summary of the method: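 Male CD-1 mice given drug ip in saline. Ethanol 4 g/kg ip injected 30 min after drug. Duration of loss of righting reflex taken as sleep time, capped at 210 min. Mean of 15-20 mice per group.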

SMILES: [O-][n+]1nc2c(I)cnn2c2cc(OCc3ccccc3)ccc21
- Activity (Mus musculus [1]): 1.5
- Activity (Mus musculus [2]): 2.2
- Activity (Mus musculus [3]): 1.7
- Activity (Mus musculus [4]): 375 s
- Activity (Mus musculus [5]): 266.1 s
- Activity (Mus musculus [6]): 354 s
- Activity (Mus musculus [7]): 380.2 s
- Activity (Mus musculus [8]): 360.8 s
- Activity (Mus musculus [9]): 479.7 s
- Activity (Mus musculus [10]): 54.3
- Activity (Mus musculus [11]): 66.9
- Activity (Mus musculus [12]): 54.5
- Activity (Mus musculus [13]): 29
- Activity (Mus musculus [14]): 22.7
- Activity (Mus musculus [15]): 28.7
- Activity (Mus musculus [16]): Active
- Activity (Mus musculus [17]): Active
- Activity (Mus musculus [18]): Active
- Activity (Mus musculus [19]): inactive
- Activity (Mus musculus [20]): inactive
- Activity (Mus musculus [21]): Active
- Activity (Mus musculus [22]): Active
- Activity (Mus musculus [23]): inactive
- Activity (Mus musculus [24]): inactive
- Activity (Mus musculus [25]): Active
- Activity (Bos taurus): > 80%
- Ki [26]: 1.1 nM

SMILES: CCOC(=O)c1ncn2c1CN(C)C(=O)c1cc(F)ccc1-2
- Activity (Mus musculus [27]): Active

SMILES: CN1C(=O)CN=C(c2ccccc2)c2cc(Cl)ccc21
- Activity (Mus musculus [28]): Active
- Activity (Mus musculus [29]): Active
- Activity (Mus musculus [30]): inactive
- Activity (Mus musculus [31]): Active
